Bioassay records as filed in PubChem BioAssay.
SIAE inh: human SIAE inhibition, primary screen; Q9HAT2; SIAE FP-Rh probe binding, fluorescence polarization; inhibition, % at 9.66 µM; hit rate 0.69% among 370,000; AID 1053197;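 active = inhibition above a cutoff: mean of compounds within the control limits plus 3 SD of those, cut at about 17% in these data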
PRMT1 inh: blocks human protein arginine methyltransferase 1; hit rate 1.3% among 370,000; recombinant PRMT1, activity-based probe fluorescence polarization; AID 652257; Q99873; inhibition, % at 2.79 µM;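 active = inhibition above about 21% made by adding two undisclosed values, limit read from the data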
HTRA1 inh: HTRA1 (human) protease inhibition. Q92743. recombinant HTRA1, FP-rhodamine activity-based probe, fluorescence polarization. inhibition, % at 5.96 µM. hit rate 0.5% among 340,000. AID 504803; in the data active = inhibition above about 36%
Target sequence (Q92743 whole entry, looked up): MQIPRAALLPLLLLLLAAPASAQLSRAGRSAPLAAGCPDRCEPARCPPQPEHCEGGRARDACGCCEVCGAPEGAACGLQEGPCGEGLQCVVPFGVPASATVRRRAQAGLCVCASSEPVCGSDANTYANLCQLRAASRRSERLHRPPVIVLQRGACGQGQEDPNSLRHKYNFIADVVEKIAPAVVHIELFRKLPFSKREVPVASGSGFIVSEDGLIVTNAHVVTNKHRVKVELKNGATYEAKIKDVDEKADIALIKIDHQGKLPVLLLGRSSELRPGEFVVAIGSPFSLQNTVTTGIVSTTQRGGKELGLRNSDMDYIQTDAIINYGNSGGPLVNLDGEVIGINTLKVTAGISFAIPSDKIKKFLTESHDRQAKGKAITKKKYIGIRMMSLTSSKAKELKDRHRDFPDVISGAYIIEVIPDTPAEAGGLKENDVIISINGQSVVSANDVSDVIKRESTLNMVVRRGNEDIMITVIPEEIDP
JMJD2C inh: inhibitors of human GASC-1 (JMJD2C) demethylase; Q9H3R0; GST-JMJD2C(1-420) H3K9me3 demethylation, DELFIA europium; inhibition, % at 2.35 µM; hit rate 0.069% among 330,000; AID 2099;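 active = more than half of a compound's replicate wells show inhibition beyond 50%, single wells judged on their own value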;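 also: signal counts dimethyl H3K9 product captured on neutravidin plate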
ABHD4 inh: inhibitors of mouse ABHD4 | hit rate 0.54% among 370,000 | inhibition, % at 8.92 µM | AID 720543 | Q8VD66 | purified mABHD4, FP-Rh probe fluorescence polarization;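 active = inhibition exceeding the mean over every tested compound plus 3 SD, cut at about 30% in these data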
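Assay system: mABHD4 protein; medium: HEPES pH 7.0, NaCl, Pluronic buffer; dosing: 8.92 µM, single dose; schedule: 45 min + 60 min at 25 °C; signal: FP readout, ex 525 nm / em 598 nm; read-out: normalized percent inhibition of probe labeling; repeats: single replicate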
HTRA1 inh conf: confirmation of human HTRA1 inhibitors | recombinant HTRA1, FP-rhodamine activity-based probe, fluorescence polarization | inhibition, % at 5.96 µM | hit rate 66% among 1,600 | shares compounds with HTRA1 inh;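 active = mean inhibition over three repeats above a set limit taken from the earlier primary screen, cut at about 37% in these data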;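 also: inhibitors block probe binding so polarization drops and inhibition rises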
Numbers stand for hits. Most compounds without a hit are left out; they make up all but 2.4% or so of the library.

Screening Cc1ccc2cccc(NC3OC(=O)c4ccccc43)c2n1 (stereo not drawn) returned SIAE inh 19.1, PRMT1 inh inactive, HTRA1 inh inactive, JMJD2C inh inactive and ABHD4 inh inactive.
Screening CCC(=O)NC(c1ccccc1OC)c1ccc2cccnc2c1O (stereo not drawn) returned HTRA1 inh 41, JMJD2C inh inactive and HTRA1 inh conf 43.
COc1cc(OC)c(NC(=O)c2cc(S(=O)(=O)N3CCOCC3)cn2C)cc1Cl was read as SIAE inh inactive, PRMT1 inh inactive, HTRA1 inh inactive, JMJD2C inh inactive and ABHD4 inh inactive.
Screening CCOc1ccc(-n2c(SCc3nc4ccccc4[nH]3)nnc2-c2cccc(Cl)c2)cc1 returned SIAE inh inactive, PRMT1 inh inactive and ABHD4 inh inactive.
`O=C(O)CSc1ncccn1` gave SIAE inh inactive, PRMT1 inh inactive, HTRA1 inh inactive, JMJD2C inh inactive and ABHD4 inh inactive.
Screening O=C(NCc1ccco1)c1cccc2c1C(=O)c1ccc(/C=C/c3ccccc3)cc1S2(=O)=O returned SIAE inh inactive, PRMT1 inh 29, HTRA1 inh inactive, JMJD2C inh inactive and ABHD4 inh inactive.
Screening CCC(=O)NC(c1ccco1)c1cc(Cl)c2cccnc2c1O (stereo not drawn) returned SIAE inh inactive, PRMT1 inh inactive, HTRA1 inh 56, JMJD2C inh inactive, ABHD4 inh inactive and HTRA1 inh conf 64.
`COCC(=O)Nc1ccc(Nc2ccccc2)cc1` gave SIAE inh inactive, PRMT1 inh inactive, HTRA1 inh 47, JMJD2C inh inactive, ABHD4 inh inactive and HTRA1 inh conf 40.
For C#CCNC(=O)C[C@H]1C[C@@]2(C(=O)OC)C(=C[C@H](C3CCCC3)O[C@@H]2C)N(CCC2=CCCCC2)C1=O the results were SIAE inh inactive, PRMT1 inh inactive and ABHD4 inh inactive.
`CC1=C2NC(N)=[N+](CC3CC3)C(Cc3ccccc3)[C@@H]2n2c(=O)n(-c3ccccc3)c(=O)n2C1` (stereo partly drawn) gave SIAE inh inactive, PRMT1 inh inactive and ABHD4 inh inactive.
For CC(=O)N1CCN(C2=NC(=O)N(c3ccc(Br)cc3)C(=O)C2)CC1 the results were SIAE inh inactive, PRMT1 inh inactive and ABHD4 inh inactive.
For CCCc1ccc(O)c(N=Cc2cc(Br)cc(OCC)c2O)c1 the results were SIAE inh inactive, PRMT1 inh inactive, HTRA1 inh 41, JMJD2C inh inactive, ABHD4 inh inactive and HTRA1 inh conf 55.
For COC(=O)C1=C(C(=O)OC)SC(=C2C(=S)C(C)(C)N(C(=O)C3CC3)c3ccccc32)S1 the results were SIAE inh inactive, PRMT1 inh inactive, HTRA1 inh 45, JMJD2C inh inactive, ABHD4 inh inactive and HTRA1 inh conf 52.
Cc1nnc(SCC2=C(C(=O)O)N3C(=O)[C@@H](NC(=O)Cn4cnnn4)[C@H]3SC2)s1 was read as SIAE inh inactive, PRMT1 inh inactive, HTRA1 inh inactive, JMJD2C inh inconclusive and ABHD4 inh inactive.
Screening Cc1ccc(C2=NN=C(NC(=O)CSc3nnc4c5ccccc5n(C)c4n3)SC2)cc1 returned HTRA1 inh inactive and JMJD2C inh inactive.
`COC(=O)[C@]12C[C@H](CC(=O)N3CCN(C(=O)c4ccco4)CC3)C(=O)N(Cc3ccc4c(c3)OCO4)C1=C[C@H](C(C)C)O[C@@H]2C1CC1` gave SIAE inh inactive, PRMT1 inh inactive and ABHD4 inh inactive.
For COc1ccc2nc(N=NC3=C(O)CC(C)(C)CC3=O)sc2c1 the results were SIAE inh inactive, PRMT1 inh inactive, HTRA1 inh 53, JMJD2C inh inactive, ABHD4 inh inactive and HTRA1 inh conf 58.
`CCOC(=O)C1(C)CCCCCN1C(=O)c1ccc(OC)cc1` (stereo not drawn) gave SIAE inh inactive, PRMT1 inh inactive and ABHD4 inh inactive.
Screening CC1(C)C=Cc2c(c3c(c4c(=O)c(-c5ccc(O)cc5)coc24)OC(C)(C)CC3)O1 returned SIAE inh inactive, PRMT1 inh inactive, HTRA1 inh 36, JMJD2C inh inactive, ABHD4 inh inactive and HTRA1 inh conf inactive.
CCOC(=O)COn1c(=O)c(-c2cccs2)[n+]([O-])c2ccccc21 was read as SIAE inh inactive, PRMT1 inh inactive, HTRA1 inh 42, JMJD2C inh inactive, ABHD4 inh inactive and HTRA1 inh conf inactive.
Screening COc1ccc2cc(CO)n(C)c2c1 returned SIAE inh inactive, PRMT1 inh inactive, HTRA1 inh 42, JMJD2C inh inactive, ABHD4 inh inactive and HTRA1 inh conf inactive.
CCOC(=O)CC[C@@H]1CC[C@]2(CCCN(C(=O)c3ccc4ccccc4n3)C2)O1 was read as SIAE inh inactive, PRMT1 inh inactive and ABHD4 inh inactive.
Screening O=C1CN(C(=O)CCCc2c[nH]c3ccccc23)c2ccccc2N1 returned SIAE inh inactive, PRMT1 inh inactive, HTRA1 inh inactive, JMJD2C inh 54 and ABHD4 inh inactive.
For CC(=O)NC(C)(c1ccccc1)c1nc(/C=C/c2ccccc2)cs1 (stereo not drawn) the results were SIAE inh inactive, PRMT1 inh inactive and ABHD4 inh inactive.
N=C1CCC(=N)c2c1c(O)c1ccccc1c2O was read as HTRA1 inh 88, JMJD2C inh inactive and HTRA1 inh conf 110.
Screening O=C(Nc1ccc(N2CCCC2)cc1)c1cc(Cl)ccc1Cl returned SIAE inh inactive, PRMT1 inh inactive, HTRA1 inh 59, JMJD2C inh inactive, ABHD4 inh inactive and HTRA1 inh conf inactive.
Screening Cc1cccc(C)c1NC(=S)NCCc1ccc(O)c(O)c1 returned SIAE inh inactive, PRMT1 inh inactive, HTRA1 inh 48, JMJD2C inh inactive, ABHD4 inh inactive and HTRA1 inh conf 109.
`O=C1CCC/C(=N/Nc2ccc(Cl)cc2)C1` gave SIAE inh inactive, PRMT1 inh inactive, HTRA1 inh 37, JMJD2C inh inactive, ABHD4 inh inactive and HTRA1 inh conf 42.
For CCOc1cc(/C=N/n2c(COc3ccccc3)n[nH]c2=S)ccc1O the results were SIAE inh inactive, PRMT1 inh inactive, HTRA1 inh inactive, JMJD2C inh inactive and ABHD4 inh inactive.
COc1cccc(CNc2ccc(N3CCC(C)CC3)cc2)c1OC was read as SIAE inh inactive, PRMT1 inh inactive, HTRA1 inh 52, JMJD2C inh inactive, ABHD4 inh inactive and HTRA1 inh conf 46.
O=C(NC1CCCCC1)Oc1cc2oc(=O)sc2cc1Br was read as SIAE inh inactive, PRMT1 inh 82, HTRA1 inh inactive, JMJD2C inh inactive and ABHD4 inh 33.
For COC(=O)C1C(O)=C(C=Nc2ccccc2)C(=O)CC1(C)C (stereo not drawn) the results were SIAE inh inactive, PRMT1 inh inactive, HTRA1 inh inactive, JMJD2C inh inactive and ABHD4 inh inactive.
`COC(=O)[C@]12CCCCC=C1N(Cc1ccc(OC)cc1)C(=O)[C@@H]2CC(=O)NCc1cccc(C(F)(F)F)c1` gave SIAE inh inactive, PRMT1 inh inactive and ABHD4 inh inactive.
